In PMC7683378 (Journal of autoimmunity, 2020):

Legend:
[1] = system: 5KC cells (TCR specific for the InsB:9-23–DQ8 complex); assay: Cellular antigen presentation assay; type: cell-based, mouse; conditions: BSM cells + 5KC cells incubated with the peptide; IL-2 by Luminex
Method in brief: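 HLA-DQ8-homozygous BSM B-cells (RPMI, 10% FBS, 37 °C, 5% CO2): 10^6 cells loaded overnight with 200 μg/ml InsB:9-23 (scrambled InsB:9-23 or gliadin as negative peptides), washed twice with PBS, then given RI-D-peptide or scrambled control for 2 h at 37 °C. 5KC mouse T-hybridoma cells with human TCR added 1:1, overnight. Supernatant IL-2 by Luminex; anti-CD3/CD28 beads as positive control; 4–5 independent experiments.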

[2] = system: recombinant HLA-DQ8 protein; type: binding, human; conditions: serially diluted to 0.5 μM, 48 hours at 37 °C
Method in brief: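 DELFIA: recombinant HLA-DQ8 (0.012 mg/ml) with 10 μM biotinylated InsB:9-23, plus RI-D-peptide serially diluted to 0.5 μM final, 48 h at 37 °C in 0.1% BSA/PBS with 0.05% Triton. Then bound on nickel-coated plates 2 h at RT, washed, Eu-streptavidin 30 min at RT, washed, enhancement solution ~1 h. Time-resolved fluorescence gave percent inhibition.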

[3] = system: lymphocytes from immunized SJL-DQ8 mice; assay: Ex vivo cytokine production; type: cell-based, mouse; conditions: all peptides 20 μg/ml, 48 hours, Luminex; 20 SJL-DQ8 mice
Method in brief: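 Lymphocytes from spleens and draining nodes of SJL-DQ8 mice (6–8 weeks) immunised s.c. with 150 μg InsB:9-23 in CFA and boosted in IFA. Plated at 2×10^5 cells/well in RPMI/10% FBS with medium, InsB:9-23 with or without RI-D-peptides or scrambled versions, or scrambled InsB:9-23, all at 20 μg/ml. Supernatants taken at 48 h, kept at −80 °C, cytokines by mouse Milliplex Luminex panel.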

[4] = system: PBMCs from HLA-DQ8 positive T1D patients; assay: Lymphocyte proliferation; type: cell-based, human; conditions: all peptides 20 μg/ml; gated on live T-cells
Method in brief: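 Fresh Ficoll-isolated PBMCs from patients with at least one DQB*03:02 allele, in RPMI/10% FBS. Stimulated 48 h with InsB:9-23 or scrambled InsB:9-23, with or without RI-D-peptides or scrambled versions, all at 20 μg/ml. Proliferation by CFSE as for mouse lymphocytes, gated on live T-cells. Inhibition = 100 − 100 × (proliferation with/without RI-D-peptide).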

[5] = system: PBMCs from HLA-DQ8 positive T1D patients; assay: Cytokine production; type: cell-based, human; conditions: all peptides 20 μg/ml, 48 hours, Luminex; 31 new onset DQ8 positive T1D patients
Method in brief: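 Fresh PBMCs from heparinised blood (Ficoll) of patients genotyped for at least one DQB*03:02 allele, seeded in RPMI/10% FBS. Stimulated 48 h with InsB:9-23 or scrambled InsB:9-23, with or without RI-D-peptides or scrambled versions, all peptides at 20 μg/ml. Supernatant cytokines by Luminex, as for mouse lymphocytes. Long-standing (>10 years) DQ8 T1D patients served as controls.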

[6] = system: lymphocytes from immunized SJL-DQ8 mice; assay: ELISPOT of IL-2 and IFN-γ secretion by lymphocytes of immunized SJL-DQ8 mice; type: cell-based, mouse; conditions: 5X10^5 lymphocytes, peptides 20 μg/ml, 48 hours
Method in brief: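 SJL-DQ8 mice (6; 3 female, 3 male) immunised s.c. with 150 μg InsB:9-23 in CFA and boosted in IFA. 5×10^5 spleen/draining-node lymphocytes plated on nitrocellulose wells coated with 4 μg/ml IL-2 or 10 μg/ml anti-IFN-γ capture antibody, 48 h at 37 °C with peptides at 20 μg/ml. Biotinylated detection antibody 2 h, streptavidin-AP 1 h, BCIP/NBT development. Positive response: >20 net SFC/10^6 and P<0.05 (t-test, triplicates).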

[7] = system: recombinant HLA-DQ8 protein; assay: DELFIA immunoassay: inhibition of binding of other HLA-DQ8-binders; design: species or system human; conditions: biotinylated GAD65 or gliadin peptide with RI-D-peptide
[8] = system: lymphocytes from immunized SJL-DQ8 mice; assay: Ex vivo lymphocyte proliferation; type: cell-based, mouse; conditions: all peptides 20 μg/ml, 5 days, flow cytometry
Method in brief: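 Spleen/draining-node cells from InsB:9-23-immunised SJL-DQ8 mice, 10^6 cells at 2×10^6/ml in 0.1% BSA/PBS, labelled with 1.5 μM CFSE for 10 min at 37 °C. Quenched with ice-cold RPMI/10% FBS, 5 min on ice, washed three times. Plated at 2×10^5 cells/well with peptides at 20 μg/ml for 5 days. Flow cytometry gated on live singlets; at least triplicates; inhibition = 100 − 100 × (proliferation with/without RI-D-peptide).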

| Sequence | Activation of 5KC T-cells (IL-2 secretion) by the peptide itself [1] | Dose dependence of inhibition of InsB:9-23 binding to HLA-DQ8 [2] | IFN-γ production by lymphocytes stimulated with InsB:9-23 [3] | IL-2 production by lymphocytes stimulated with InsB:9-23 [3] | Lymphocytes proliferation in PBMCs stimulated with InsB:9-23 (CFSE assay) [4] | IFN-γ production in PBMCs stimulated with InsB:9-23 [5] | IL-2 production in PBMCs stimulated with InsB:9-23 [5] | IFN-γ ELISPOT response to InsB:9-23 [6] | IL-2 ELISPOT response to InsB:9-23 [6] | Competition with other HLA-DQ8-binders (GAD65, gliadin) [7] | Lymphocyte proliferation induced by InsB:9-23 (CFSE assay) [8] |
| --- | --- | --- | --- | --- | --- | --- | --- | --- | --- | --- | --- |
| GGREGCVLYLAEVGG [RI-CT] | did not activate TCR | dose-dependent | significantly blocked | significantly blocked | significantly suppressed | significantly suppressed | significantly suppressed | significantly decreased | significantly decreased | competed only with InsB:9-23 and not with other HLA-DQ8-binders | significantly suppressed |
| FFGGREGCVLYLAEVLHSG [RI-EXT] | did not activate TCR | dose-dependent | significantly blocked | significantly blocked | significantly suppressed | significantly suppressed | significantly suppressed | significantly decreased | significantly decreased | competed only with InsB:9-23 and not with other HLA-DQ8-binders | significantly suppressed |
